Screening results: PubChem, Broad Institute
SR-BI HDL uptake = inhibitors of SR-BI mediated HDL lipid uptake, primary screen, ldlA[mSR-BI] cells, fluorescence, single point. Scavenger receptor class B member 1 (Mus musculus), Q61009. ldlA[mSR-BI] CHO cells, DiI-HDL uptake fluorescence, 3 h. inhibition, % at 12.5 µM. 320,000 compounds, 0.96% hits. AID 488896, 2010;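 active = mean replicate inhibition of at least 70% and a set share of replicates each scoring 70 or more; inconclusive = meets just one of the two criteria; inactive = fails both criteria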;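 also: 0% = median of neutral control wells and 100% = median of positive control wells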
Target sequence (Q61009 whole entry, looked up): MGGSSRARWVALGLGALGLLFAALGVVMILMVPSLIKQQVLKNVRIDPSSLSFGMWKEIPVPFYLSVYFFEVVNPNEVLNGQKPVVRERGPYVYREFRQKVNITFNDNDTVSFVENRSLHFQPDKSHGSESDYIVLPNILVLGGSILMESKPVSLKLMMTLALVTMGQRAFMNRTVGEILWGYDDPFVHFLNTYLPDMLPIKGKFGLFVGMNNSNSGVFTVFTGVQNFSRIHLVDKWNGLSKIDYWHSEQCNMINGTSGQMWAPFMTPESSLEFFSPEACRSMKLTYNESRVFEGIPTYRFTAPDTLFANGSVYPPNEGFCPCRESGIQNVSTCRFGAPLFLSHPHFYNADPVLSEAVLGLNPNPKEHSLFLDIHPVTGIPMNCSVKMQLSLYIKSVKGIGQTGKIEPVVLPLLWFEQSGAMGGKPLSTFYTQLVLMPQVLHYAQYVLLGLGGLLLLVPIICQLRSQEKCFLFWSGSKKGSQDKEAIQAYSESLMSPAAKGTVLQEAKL
SR-BI uptake up = activators of SR-BI mediated DiI-HDL uptake, primary screen, ldlA[mSR-BI] CHO cells, DiI fluorescence. 320,000 compounds, 0.096% hits. activation, % at 12.5 µM. 3 h; 100 = double the neutral-control signal. AID 504775, 2011;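 active = mean replicate activation of at least 60% and every replicate at or above 60%; inconclusive = mean or all-replicate condition met, but not both; inactive = mean below 60% and not all replicates reaching 60%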;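 also: 0% = median plate neutral-control signal and 100% = twice that signal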
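Material: SR-BI-overexpressing, LDLR-lacking CHO cells | Dosing: Single compound concentration, delivered by pin transfer | Probe or stimulus: Labelled HDL, 10 µg/mL | Signal: Bottom-read cell fluorescence after medium removal, ex 550/em 595 nm | Schedule: 3 h, 37 °C | Evaluation: HDL uptake via cellular fluorescence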
HSF-1 act = HSF-1 activators, primary screen, NIH3T3-HGL cells, MG132 stress, luminescence, single point. NIH3T3-HGL HSF-1 luciferase reporter, 8 h; 100% = twice DMSO control signal. activation, % at 9 µM. 300,000 compounds, 1.7% hits. AID 504408, 2011;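 active = mean replicate activation of at least 50% with a set share of replicates each reaching 50%; inconclusive = only one of those two conditions met; inactive = mean below 50% and too few replicates reaching it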;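 also: 0% = median of the neutral control wells and 100% = twice that signal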
MITF act = activators of MITF-driven TRPM1 promoter reporter, primary screen, cell-based, SK-MEL-5, luciferase, single point. SK-MEL-5 TRPM1-promoter luciferase, 24 h; % of positive control, neutral wells = 0. activation, % at 12.5 µM. 300,000 compounds, 0.75% hits;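 active = mean activation of at least 80% with every replicate also reaching 80%; inconclusive = mean reaches 80% but some replicate falls short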;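 also: 0% = neutral control wells and 100% = parthenolide positive control wells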
Wnt act = Wnt/beta-catenin pathway activators, primary screen, cell-based, plate reader, single point; Wnt/beta-catenin reporter cell assay, activator; activation, % at 9.35 µM; 300,000 compounds, 1.2% hits; in the data active = activation above about 30%, passing the limit was not always enough; inconclusive = no clear call, values can overlap the other calls;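 also: 0% = neutral control wells and 100% = positive control wells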
* = called active by the depositor; ? = inconclusive; / = not tested or not shown. In the library only some 3.6% were active in any assay of this set; here they are far more common.

SMILES | SR-BI HDL uptake | SR-BI uptake up | HSF-1 act | MITF act | Wnt act
COCCNc1nc(-c2cc3ccccc3o2)cs1 | -10 | 10 | 56* | 33 | /
CCCc1ccc(-c2cc(C(=O)NCCc3ccc(S(N)(=O)=O)cc3)c3ccccc3n2)cc1 | 37 | -37 | 85* | 106* | /
CCCCC1C(=O)CC[C@H]2[C@@H]1CC(=O)[C@@H]2C/C=C\CCCC(=O)O (some centres not stated) | 0 | 0 | 72* | 18 | /
Cc1nn(Cc2ccccc2Cl)c(Cl)c1C(=O)NCCc1ccccc1 | 52 | -52 | 61* | 60 | 47*
C=CCOc1ccc(-c2nc3c(c(=O)[nH]c(=O)n3Cc3ccccc3)n2CCCOC)cc1 | -2 | 2 | 63* | 9 | -6
CCC1CN(C(=O)NCc2ccc(C)cc2)c2cc(C)ccc2O1 (configuration not stated) | 78* | -78 | 43 | 1 | -2
CC(NC(=O)/C(=C/c1ccc(OC(F)F)cc1)c1ccccc1)c1ccccc1 (configuration not stated) | 23 | -23 | 12 | -15 | -4
O=C1C(C=NCCN2CCOCC2)=C(O)c2ccccc21 | -3 | 3 | -32 | 35 | 34*
COc1ccc(NC(=O)/C=C/c2cc(Br)ccc2OC)cc1 | 74* | -74 | 2 | -19 | /
Cc1ccc(/C=C2\Oc3cc(OC(=O)N4CCOCC4)ccc3C2=O)cc1 | -47 | 47 | 92* | 3 | -1
CCNc1nc(Oc2ccc(C(=O)OC)cc2)nc(N(C)C)n1 | 32 | -32 | 2 | 5 | /
COC(=O)C1=C(C)N(Cc2cccc(C(F)(F)F)c2)C(=NCc2cc(OC)c(OC)c(OC)c2)NC1c1ccccc1C(F)(F)F (configuration not stated) | / | / | / | / | -3
COc1ccc(C(=O)Nc2ccc(NC(=O)c3cc(OC)c(OC)c(OC)c3)cn2)cc1 | 77* | -77 | 3 | -6 | 2
Clc1ccc(-n2ncc3c(NCc4cccs4)ncnc32)cc1 | 2 | -2 | 57* | / | /
O=C(NOCc1ccccc1)c1ccccc1 | -4 | 4 | -1 | 34 | 32*
O=C(NCc1cccnc1)/C(=C/c1ccc(-c2ccc(Cl)cc2)o1)S(=O)(=O)c1ccccc1 | 12 | -12 | 87* | -93 | -15
CC(C)[C@@H]1CC[C@@H](C)C[C@H]1O | / | / | / | / | -6
COc1ccc(-c2nc(-c3cccnc3)no2)cc1 | -5 | 5 | 44 | / | 53*
Cn1cnnc1SCC(=O)Nc1ccc2nc(SCc3ccccc3F)sc2c1 | -6 | 6 | 34 | 106* | 25
O=C(Nc1ccc2c(c1)OCCO2)C(c1ccncc1)n1c(=O)c(-c2cc3ccccc3[nH]2)nc2ccccc21 (configuration not stated) | / | / | / | / | 53*
C=CCN1[C@H](C)[C@H](c2ccccc2)Oc2cc(Br)ccc2S1(=O)=O | / | / | / | / | -4
CCc1ccc(NC(=O)c2cc(-c3cccs3)on2)cc1 | / | / | 41 | 94* | -2
COc1ccc(CCNC(=O)C(=O)c2c[nH]c3ccccc23)cc1OC | 17 | -17 | 6 | / | 1
O=C(Cc1ccc(Cl)cc1)Nc1ncc([N+](=O)[O-])s1 | -2 | 2 | 36 | 20 | 7
COc1cccc(/C=N/NC(=O)c2ccoc2C)c1 | 1 | -1 | 24 | / | 40*
SMILES | SR-BI HDL uptake | SR-BI uptake up | HSF-1 act | MITF act | Wnt act
C=C1CC[C@@H]2[C@](C)(CCC[C@@]2(C)/C=C/[C@@H](O)C(C)(C)O)[C@H]1CC(=O)NCCS(=O)(=O)O | -30 | 30 | / | -5 | 0
CCn1c(CNc2ccc(Cl)cc2)nnc1SCC(=O)OC1CCCCC1 | 67 | -67 | 60* | -14 | /
COc1ccccc1N1CCN(C2=Nc3cccc4cccc2c34)CC1 | 38 | -38 | -3 | 95* | -3
COc1ccc(C(CC(=O)c2ccc(C)cc2)Sc2ccccc2N)cc1 (configuration not stated) | / | / | / | / | 47*
CC(c1ccccc1)C1C(C#N)=C(N)OC2=C1C(=O)CC(C)(C)C2 (configuration not stated) | 2 | -2 | -8 | / | -6
O=C(NCCc1ccc(Cl)cc1)c1ccc2c(c1)OCCO2 | -32 | 32 | 1 | / | 24
O=C(/C(=C/c1ccc(Cl)cc1)c1nc2ccccc2[nH]1)c1ccccc1 | 12 | -12 | 184* | -86 | 84*
CCOc1cc(NC(=S)NCC2CCCO2)c(OCC)cc1NC(=O)c1ccc(OC)cc1 (configuration not stated) | -9 | 9 | 4 | 7 | /
Cc1ccc(C(=O)NCCOc2cccc(C)c2)cc1 | -11 | 11 | 59* | 49 | 5
CCN(CC(=O)Nc1c(F)cccc1F)C(=O)CCCSc1nc2ccccc2[nH]1 | / | / | / | / | -1
Cc1cc2c(cc1C)-n1nnnc1C(N1CCN(CC(=O)NC(C)C)CC1)C(=O)N2 (configuration not stated) | / | / | / | / | 1
CC1/C(=C\c2ccc(Cl)cc2)C(=O)C2CC1C2(C)C (configuration not stated) | 6 | 16 | -10 | -2 | 0
CCCCCCCCN1C(=O)[C@H](CC(=O)NCCCC)C[C@@]2(C(=O)OC)CCCCC=C12 | / | / | / | / | 8
Nc1ccc2nc(Cc3ccccc3)[nH]c2c1 | 17 | -17 | -19 | 18 | -1
COc1cc(/C=N\NC(=O)c2cccc(Cl)c2)ccc1Oc1ccc([N+](=O)[O-])cn1 | 40 | -40 | 3 | / | 1
CC(C)=CCc1cc(-c2oc3cc(O)cc(O)c3c(=O)c2O)ccc1O | 67 | -67 | -12 | 46 | -1
O=C1S/C(=C\c2ccc(N3CCOCC3)o2)C(=O)N1Cc1ccc(F)cc1 | -9 | 9 | / | -4 | /
CCOC(=O)N/N=C\c1ccc(-c2cc(Cl)ccc2Cl)o1 | 5 | -5 | 13 | 5 | -3
COC(=O)c1c(-c2ccncc2)csc1NC(=O)c1ccoc1C | 18 | -18 | 39 | 88* | /
CCCCn1c(Oc2ccc(C(=O)OC)cc2)nc2c1c(=O)n(C)c(=O)n2C | 92* | -92 | -7 | -3 | /
C#CCN1C=C(C(=O)OCC)C(C)N(Cc2ccccc2I)S1(=O)=O (configuration not stated) | -6 | 6 | / | -34 | -2
O=S(=O)(c1ccc(NC(=S)NN=Cc2ccccc2O)cc1)N1CCCCC1 | 92* | -92 | / | / | 67*
CSc1nc(Cl)cc(Nc2ccc(O)cc2)n1 | 27 | -27 | 37 | 20 | 38*
CCOc1ccccc1C=NNc1ccc([N+](=O)[O-])cn1 | 13 | -13 | / | -7 | -2
N#Cc1cccnc1N1CCN(C(c2ccnc3ccccc23)c2nnnn2-c2ccc3c(c2)OCCO3)CC1 (configuration not stated) | / | / | / | / | -1
Cc1ccc(S(=O)(=O)ON=C2CCN(S(=O)(=O)c3ccccc3)CC2)cc1 | 3 | -3 | 14 | 8 | -3
Cc1cc(SCC(=O)Nc2ncc(Cl)cc2Cl)nc2ccccc12 | 55 | -55 | 54* | 5 | 9
CN1CCCCC(NC(=O)c2cccc(C(F)(F)F)c2)C1=O (configuration not stated) | / | / | / | / | -2
